Assays:
[1] = tested on: Mus musculus; experiment: […] anticancer activity against B6D2F-1 mice bearing P388 leukemia measured by the average weight change(g) after day 11 at an intravenous dose of 15(mg/kg).; assay type: functional
How it was run: (§1)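 Male B6D2F1 mice (8 weeks old, 20–25 g) were implanted iv on day 0 with P388/0 ascites cells (0.2 mL; ascites:saline 1.10), which grew in the liver. Drug was given iv via the tail vein, Q2Dx5, on days 1, 3, 5, 7 and 9. Groups had 4–5 mice. Day 1 value is mean body weight; later days are weight change.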

[2] = tested on: Mus musculus; experiment: […] anticancer activity against B6D2F-1 mice bearing Lewis Lung Carcinoma measured by the Average tumor vol after day 7 at an intraperitoneal dose of 6(mg/kg).; assay type: functional
How it was run: (§2)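 Male B6D2F1 mice (8 weeks old, 20–25 g) received 4×10^6 Lewis lung carcinoma cells sc on day -2. Dosing was ip, QDx5, starting on day 1. Groups were 4 control mice and 3 mice per dose. Tumor size and average body-weight change were evaluated on days 7, 10 and 14. Tumor volume is expressed as the treated/control ratio.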

[3] = tested on: Mus musculus; experiment: […] anticancer activity against B6D2F-1 mice bearing Lewis Lung Carcinoma measured by the average weight change(g) after day 10 at an intraperitoneal dose of 6(mg/kg).; assay type: functional; how it was run: as §2
[4] = tested on: Mus musculus; experiment: […] anticancer activity against B6D2F-1 mice bearing Sarcoma 180 measured by the average weight change(g) after day 10 at an intraperitoneal dose of 3(mg/kg).; assay type: functional
How it was run: (§3)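 Male B6D2F1 mice (8 weeks old, 20–25 g) were inoculated sc with 3×10^6 Sarcoma 180 cells on day 0. Dosing was ip, QDx5, starting on day 1. Groups were 4 control mice and 2 mice per dose. Average body weight change (g) and treated/control tumor volume were evaluated on days 7, 10 and 14.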

[5] = tested on: Mus musculus; experiment: […] anticancer activity against B6D2F-1 mice bearing P388 leukemia measured by the average weight change(g) after day 11 at an intravenous dose of 10(mg/kg).; assay type: functional; how it was run: as §1
[6] = tested on: Mus musculus; experiment: […] anticancer activity against 5 B6D2F-1 mice bearing P388 leukemia measured by the toxicity death at an intravenous dose of 15(mg/kg).; assay type: organism-based; details: in vivo
How it was run: (§4)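 Male B6D2F1 mice, 8 weeks old, 20–25 g. P388/0 ascites cells (0.2 mL, ascites:saline 1.10) were implanted iv on day 0, and the tumor grew in the liver. Drug was given iv by tail vein on days 1, 3, 5, 7 and 9 (Q2Dx5), with 4–5 mice per group. Survival time was scored as 8 a.m. (0.0), 1 p.m. (0.25) or 5 p.m. (0.5) deaths. %ILS was averaged against untreated controls, and toxic deaths were counted.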

[7] = tested on: Mus musculus; experiment: […] anticancer activity against 5 B6D2F-1 mice bearing P388 leukemia measured by the toxicity death at an intravenous dose of 10(mg/kg)..; assay type: organism-based; details: in vivo; how it was run: as §4
[8] = tested on: Mus musculus; experiment: […] anticancer activity against B6D2F-1 mice bearing P388 leukemia measured by the average weight change(g) after day 7 at an intravenous dose of 15(mg/kg).; assay type: functional; how it was run: as §1
[9] = tested on: Mus musculus; experiment: […] anticancer activity against B6D2F-1 mice bearing Lewis Lung Carcinoma measured by the Average tumor vol after day 14 at an intraperitoneal dose of 3(mg/kg).; assay type: functional; how it was run: as §2
[10] = tested on: Mus musculus; experiment: […] anticancer activity against B6D2F-1 mice bearing Lewis Lung Carcinoma measured by the average weight change(g) after day 7 at an intraperitoneal dose of 6(mg/kg).; assay type: functional; how it was run: as §2
[11] = tested on: Mus musculus; experiment: […] anticancer activity against B6D2F-1 mice bearing P388 leukemia measured by the Average tumor vol after day 10 at an intravenous dose of 5(mg/kg).; assay type: functional
[12] = tested on: Mus musculus; experiment: […] anticancer activity against B6D2F-1 mice bearing Sarcoma 180 measured by the average weight change(g) after day 10 at an intraperitoneal dose of 5(mg/kg).; assay type: functional; how it was run: as §3
[13] = tested on: Mus musculus; experiment: […] anticancer activity against B6D2F-1 mice bearing Lewis Lung Carcinoma measured by the Average tumor vol after day 7 at an intraperitoneal dose of 3(mg/kg).; assay type: functional; how it was run: as §2
[14] = tested on: Mus musculus; experiment: […] anticancer activity against B6D2F-1 mice bearing Sarcoma 180 measured by the average weight change(g) after day 14 at an intraperitoneal dose of 7(mg/kg).; assay type: functional; how it was run: as §3
[15] = tested on: Mus musculus; experiment: […] anticancer activity against B6D2F-1 mice bearing Lewis Lung Carcinoma measured by the average weight change(g) after day 14 at an intraperitoneal dose of 6(mg/kg).; assay type: functional; how it was run: as §2
[16] = tested on: Mus musculus; experiment: […] anticancer activity against B6D2F-1 mice bearing P388 leukemia measured by the average body weight(g) after day 1 at an intravenous dose of 15(mg/kg).
[17] = tested on: Mus musculus; experiment: […] anticancer activity against B6D2F-1 mice bearing Sarcoma 180 measured by the average weight change(g) after day 14 at an intraperitoneal dose of 5(mg/kg).
[18] = tested on: Mus musculus; experiment: […] anticancer activity against B6D2F-1 mice bearing Sarcoma 180 measured by the average weight change(g) after day 10 at an intraperitoneal dose of 7(mg/kg).; assay type: functional; how it was run: as §3

CCOC(=O)Nc1cc(CO)cc(Nc2c3ccccc3nc3ccccc23)c1
Average weight change [1]: -3.7 g
Average tumor volume [2]: 0.44
Average weight change [3]: -2.6 g
Average weight change [4]: -0.7 g
Average weight change [5]: -0.1 g
Toxicity related death [6]: 4
Toxicity related death [7]: 0
Average weight change [8]: -1.6 g
Average tumor volume [9]: 0.68
Average weight change [10]: -3 g
Average tumor volume [11]: 0.63
Average weight change [12]: 1 g
Average tumor volume [13]: 0.8
Average weight change [14]: -0.4 g
Average weight change [15]: -0.5 g
Body weight [16]: 23 g
Average weight change [17]: 1.2 g
Average weight change [18]: -0.1 g

Source: ChEMBL document CHEMBL1132156, “Synthesis and structure-activity relationships of potential anticancer agents: alkylcarbamates of 3-(9-acridinylamino)-5-hydroxymethylaniline” (J Med Chem, 1999)
